Bioassay records: PubChem, several laboratories
TDP2 absorb – human TDP2 enzyme inhibitors, primary screen, biochemical, epi absorbance, recombinant enzyme; T5PNP hydrolysis, p-nitrophenol absorbance 415 nm; Tyrosyl-DNA phosphodiesterase 2 (Homo sapiens), O95551; actives 0.34% (n = 370,000); AID 720702, 2013; inhibition, % at 12.8 µM;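 active = inhibition above the mean of all tested compounds plus 3 SD, set per campaign, cut at about 25% in these data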
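Material: recombinant human TDP2; quantity: TDP2 enzyme at 120 nM final; medium: Tris-HCl pH 7.5 with MgCl2; compound: single concentration, 12.8 µM nominal, with 1% DMSO; incubation: 2 h enzyme incubation at 37 °C; signal: epi absorbance; measure: percent inhibition; benchmarks: high control without enzyme, low control DMSO plus TDP2; repeats: singlicate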
ASAP1 GAP inh – inhibitors of human ASAP1 ArfGAP activity, primary screen, biochemical, fluorescence polarization. AID 624377, 2012. Arf-GAP with SH3 domain, ANK repeat and PH domain-containing protein 1 (Homo sapiens), …. ASAP1-stimulated ARF1 GTP hydrolysis, GDP FP detection. actives 0.19% (n = 360,000). inhibition, % at 16.5 µM
Target sequence (Q9ULH1 325-724 limits assumed): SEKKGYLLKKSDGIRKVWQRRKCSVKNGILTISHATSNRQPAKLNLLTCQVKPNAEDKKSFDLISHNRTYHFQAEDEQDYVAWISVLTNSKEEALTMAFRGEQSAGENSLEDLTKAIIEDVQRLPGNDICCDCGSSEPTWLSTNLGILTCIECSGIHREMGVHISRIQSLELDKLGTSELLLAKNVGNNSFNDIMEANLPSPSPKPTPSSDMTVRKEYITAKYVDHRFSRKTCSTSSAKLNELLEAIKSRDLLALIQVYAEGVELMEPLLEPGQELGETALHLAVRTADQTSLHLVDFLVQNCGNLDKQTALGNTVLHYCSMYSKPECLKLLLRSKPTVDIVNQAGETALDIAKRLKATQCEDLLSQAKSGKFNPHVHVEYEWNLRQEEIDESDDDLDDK
LEDGF integ inh – blockers of LEDGF/p75-dependent integrase strand transfer – biochemical, TR-FRET, high throughput, primary screen; HIV-1 integrase (with human LEDGF/p75); TR-FRET IN-LEDGF/p75 DNA integration, Eu/Cy5; inhibition, % at 3.7 µM; actives 0.64% (n = 370,000);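 active = inhibition above the screen-wide mean plus 3 SD, cut at about 13% in these data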;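 note: signal is the Cy5 over europium emission ratio at 671 and 618 nm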
Casp6 inh – human caspase-6 inhibitors, primary screen, biochemical, VEID-R110 fluorescence, single point, set 2; actives 0.53% (n = 350,000); purified caspase-6, Z-VEID-R110 cleavage fluorescence; inhibition, % at 12.5 µM; AID 686996, 2013; P55212;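 active = mean inhibition across replicates at least about 35%, with every replicate also reaching that limit, limit read from the data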
ARFGAP1 inh – inhibitors of rat ARFGAP1 GAP activity, primary screen, biochemical, fluorescence polarization, GDP tracer | inhibition, % at 16.5 µM | ADP-ribosylation factor GTPase-activating protein 1 (Rattus norvegicus), Q62848 | actives 0.26% (n = 360,000) | Arfgap1-stimulated ARF1 GTP hydrolysis, GDP FP detection;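 active = inhibition above a per-plate limit, mean inhibition of low control wells plus 3 SD, cut at about 25% in these data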
Target sequence (Q62848 1-136 limits assumed): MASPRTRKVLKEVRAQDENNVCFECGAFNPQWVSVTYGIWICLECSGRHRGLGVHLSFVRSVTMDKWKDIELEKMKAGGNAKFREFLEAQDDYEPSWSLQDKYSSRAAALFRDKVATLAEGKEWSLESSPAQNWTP
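System: truncated rat Arfgap1 GAP domain / Medium: HEPES-based buffer, pH 7.5 / Also added: N-terminally truncated human ARF1-GTP substrate / Incubation: enzyme reaction 120 min at 25 °C after 20 min preincubation / Measured by: FP of antibody-bound GDP Alexa 633 tracer, ex 620/em 688 nm / Replicates: singlicate, each compound tested once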
CASP1 counter – human caspase-1 inhibitors, dose response, selectivity assay for caspase-6 inhibitor project, biochemical, Z-YVAD-R110 fluorescence, cherry-pick, set 2; shares compounds with Casp6 inh; purified caspase-1, Z-YVAD-R110 cleavage fluorescence; activity change, negative = inhibition, % at 35 µM; 100 tested, under 10 active; AID 743289, 2014;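 active = compounds lowering fluorescence whose fitted half-maximal concentration is no more than twice their top tested dose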
TDP2 confirm – human TDP2 enzyme inhibitors, retest, confirmation, biochemical, epi absorbance, recombinant enzyme; shares compounds with TDP2 absorb; absorbance read-out; inhibition, % at 12.8 µM; actives 22% (n = 1,100); AID 743263, 2014
IN multimer act – HIV-1 IN multimer formation enhancers, counter-screen for LEDGF/p75 integration inhibitor project, biochemical, TR-FRET. shares compounds with LEDGF integ inh. TR-FRET HIV-1 integrase multimerization. activation, % at 7.7 µM. actives 17% (n = 2,000); in the data active = activation above about 8.9%
TRFRET interf – TR-FRET optical interference artefacts, confirmation, artefact control for LEDGF/p75-dependent integration inhibitor project, biochemical, HIV-1 IN multimerization; shares compounds with LEDGF integ inh; inhibition, % at 7.7 µM; TR-FRET optical interference counterscreen; 2,000 tested, under 10 active;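 active = inhibition above the mean over all tested compounds plus 3 SD, which no compound reached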
IN-LEDGF confirm – inhibitors of HIV-1 IN-LEDGF/p75 DNA integration, confirmation, biochemical, TR-FRET | shares compounds with LEDGF integ inh | TR-FRET LEDGF/p75-dependent HIV-1 integration | inhibition, % at 3.7 µM | actives 36% (n = 2,000) | AID 1053136, 2014; in the data active = inhibition above about 14%
A number is an active result; . = inactive; / = no result given. Sampled rows, rich in hits. Any-hit rate of the full collection: about 1.3%. Cut-off read from the data, not from the text of the source, unless noted: active = inhibition above about 25%; inactive = the rest.

SMILES | TDP2 absorb | ASAP1 GAP inh | LEDGF integ inh | Casp6 inh | ARFGAP1 inh | TDP2 confirm | others
CC(C)[C@H](NC(=O)[C@@H]1CSC2c3ccccc3C(=O)N21)C(=O)N1CCCCC1 (stereo partly specified) | . | . | . | . | . | /
Cc1cc(C=O)c(C)n1-c1ccc(Cl)c(C(=O)O)c1 | . | . | 21 | 54 | . | / | CASP1 counter=.;IN multimer act=.;TRFRET interf=.;IN-LEDGF confirm=21
C[C@@H]1O[C@@H](OC[C@@H]2O[C@H](Oc3c(-c4ccc(O)cc4)oc4cc(O)cc(O)c4c3=O)[C@@H](O)[C@H](O)[C@H]2O)[C@H](O)[C@H](O)[C@H]1O | . | . | . | . | . | /
Nc1cccc2nsnc12 | 60 | . | . | . | . | .
O=C(O)c1ccccc1-c1c2cc(I)c(=O)c(I)c-2oc2c(I)c(O)c(I)cc12 | 28 | . | . | . | . | 40
COc1ccc(-c2csc3ncnc(N4CCN(S(=O)(=O)c5cccc(C(F)(F)F)c5)CC4)c23)cc1 | 25 | . | . | . | . | .
O=C(CCCOc1ccccc1)Nc1nccs1 | . | . | . | / | . | /
CS(=O)(=O)c1ccc(C(=O)N2CCc3ccccc3C2)cc1 | . | . | . | . | . | /
COC(=O)CCC(=O)OC1(C)C(=O)C=C2C=C(C3CC3)N(CCCCO)C=C2C1=O (stereo unspecified) | 31 | . | . | 37 | . | .
COc1ccc2nc(NC(=O)CSc3ccccc3)sc2c1 | 26 | . | . | / | . | .
O=C(NCc1cccnc1)c1ccc2c(c1)N(Cc1ccccc1)CCS2 | 25 | . | . | . | . | .
CCCn1c(NC(=O)c2ccc(F)cc2)nc2ccccc21 | . | . | . | . | . | /
CCc1cnc(Nc2nc(C(N)Cc3ccc(Cl)cc3)cs2)nc1 (stereo unspecified) | . | . | . | . | . | /
Cc1cc(CNC(=O)C(C)n2cc([N+](=O)[O-])cn2)c2ccccc2n1 (stereo unspecified) | . | . | . | . | . | /
Cc1ccc(C2C(C#N)=C(N)Oc3n[nH]c(-c4cccs4)c32)cc1 (stereo unspecified) | 32 | . | . | / | . | .
COc1ccc(Cc2nnc(SCC(=O)NC(C)c3ccccc3)o2)cc1 (stereo unspecified) | 72 | . | . | / | . | .
CC(NC(=O)CSc1nnc(COc2ccccc2)o1)c1ccccc1 (stereo unspecified) | . | . | . | . | . | /
O=C(COC(=O)CCc1nc2ccccc2c(=O)[nH]1)Nc1c(Cl)cccc1C(F)(F)F | 57 | . | . | . | . | .
O=C(c1ccccc1)c1nn(-c2ccccc2)c(=O)cc1C(F)(F)F | . | . | . | / | . | /
Cc1ccc(S(=O)(=O)c2c(N)n(/N=C/c3ccco3)c3nc4ccccc4nc23)cc1 | . | . | . | / | . | /
O=c1cc2oc3cc(O)c(O)cc3c(-c3ccccc3[N+](=O)[O-])c-2cc1O | . | . | 86 | 96 | . | / | CASP1 counter=.;IN multimer act=11;TRFRET interf=.;IN-LEDGF confirm=86
CCCCOC(=O)/C=C\C(=O)NC(N)=O | 26 | . | . | . | . | .
C[C@H](CO)N1C[C@H](C)[C@@H](CN(C)C(=O)NC2CCCCC2)Oc2ncc(/C=C/c3ccccc3)cc2C1=O | / | / | / | . | / | /
Cc1ccc(C23CC4CC(CC(CC(=O)NC(C)(C)CO)(C4)C2)C3)cc1 | . | . | . | . | . | /
CC1(C)CC(=O)C2=C(C1)OC(N)=C([N+](=O)[O-])C2c1ccc(C#N)s1 (stereo unspecified) | . | . | . | . | . | /
SMILES | TDP2 absorb | ASAP1 GAP inh | LEDGF integ inh | Casp6 inh | ARFGAP1 inh | TDP2 confirm | others
C[C@@H]1CN([C@H](C)CO)C(=O)c2cccc(NS(C)(=O)=O)c2O[C@@H]1CN(C)Cc1ccc2c(c1)OCO2 | / | / | / | . | / | /
CC(C)NC(=O)Nc1ccc2c(c1)C(=O)N(C)[C@@H]1CC[C@@H](CC(=O)NCC3CCCCC3)O[C@H]1CO2 | / | / | / | . | / | /
CC(C)C(OC(=O)CN1C(=O)c2ccccc2C1=O)C(=O)NC1CCCCC1 (stereo unspecified) | . | . | . | . | . | /
COC(=O)CCC(=O)OC1(C)C(=O)C=C2C=C(C3CC3)N(C(CO)CO)C=C2C1=O (stereo unspecified) | 30 | . | . | . | . | .
CCc1ccc(C(O)c2ncc(-c3ccccc3F)[nH]2)cc1 (stereo unspecified) | . | . | . | . | . | /
Cn1c(=O)c2c(-c3ccccc3)n(-c3ccc(N)cc3)cc2n(C)c1=O | 58 | . | 40 | 83 | . | 27 | CASP1 counter=.;IN multimer act=.;TRFRET interf=.;IN-LEDGF confirm=.
CC(CNc1ccccc1O)C(=O)O (stereo unspecified) | . | . | 23 | 56 | . | / | CASP1 counter=.;IN multimer act=11;TRFRET interf=.;IN-LEDGF confirm=.
COc1cc(C2C(C#N)=C(N)Oc3n[nH]c(-c4cccs4)c32)cc(OC)c1O (stereo unspecified) | 37 | . | . | . | . | .
COc1cc(/C=C2/C(=O)NN(c3ccc(F)cc3)C2=O)cc(Cl)c1O | . | . | . | . | . | /
CC(=O)c1cnc2cc(-c3ccc(C)cc3)nn2c1C | . | . | . | / | . | /
CC(C)CN(C(=O)CSc1nc2ccccc2[nH]1)C1CCS(=O)(=O)C1 (stereo unspecified) | . | . | . | . | . | /
CCOc1cc(/C=C\c2nc(O)c([N+](=O)[O-])c(=O)[nH]2)ccc1OC(C)C | 25 | . | . | . | . | .
COc1ccc2nc(NC(=O)CN3C(=O)NC4(CCCC4)C3=O)sc2c1 | 63 | . | . | . | . | .
C=CCNc1nc(C(=O)OCC(=O)c2ccc(Cl)cc2)cs1 | 25 | . | . | . | . | .
